Experimental data published in PubChem BioAssay AID504531 (The Scripps Research Institute Molecular Screening Center, 2011).

Key:
[1] = target: Platelet-activating factor acetylhydrolase (Mus musculus) (UniProt Q60963); test: pPAFAH anti-target inhibition in intact cells, late-stage follow-up, selectivity assay for PAFAH2 inhibitor project, fluorescence, gel-based ABPP, murine mast cells, in situ (AID 504531); conditions: gel-based ABPP FP-Rh, pPAFAH, at 0.01 µM, stronger effect = higher value
Procedure, shortened: (§1)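 Test system: murine mast cells treated in situ, then soluble lysate fraction; Benchmarks: high control DMSO-only treated cells, low control blank-gel background; Times: 4 h 37 °C compound exposure, 30 min 25 °C labelling; Detection: in-gel fluorescence band IOD after SDS-PAGE; Read-out basis: percent inhibition of PAFAH2 and pPAFAH bands, background-subtracted, versus DMSO-treated cells.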

[2] = target: Platelet-activating factor acetylhydrolase 2, cytoplasmic (Mus musculus) (UniProt Q8VDG7); test: as above; conditions: gel-based ABPP FP-Rh, PAFAH2, at 0.01 µM, stronger effect = higher value
Platelet-activating factor acetylhydrolase 2, cytoplasmic (Mus musculus), sequence (Q8VDG7 whole entry, looked up): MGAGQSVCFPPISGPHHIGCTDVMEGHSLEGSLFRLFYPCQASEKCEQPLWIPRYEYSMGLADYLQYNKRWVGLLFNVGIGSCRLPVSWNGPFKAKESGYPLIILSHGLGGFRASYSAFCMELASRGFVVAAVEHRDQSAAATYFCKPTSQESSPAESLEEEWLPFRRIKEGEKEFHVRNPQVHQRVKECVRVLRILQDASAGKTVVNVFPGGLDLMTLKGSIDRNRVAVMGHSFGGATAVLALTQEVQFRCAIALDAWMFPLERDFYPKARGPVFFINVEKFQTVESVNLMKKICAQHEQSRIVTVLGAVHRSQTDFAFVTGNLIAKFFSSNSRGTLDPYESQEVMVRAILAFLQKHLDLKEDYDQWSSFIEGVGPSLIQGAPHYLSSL
Procedure, shortened: as §1

Platelet-activating factor acetylhydrolase (Mus musculus), sequence (Q60963 whole entry, looked up): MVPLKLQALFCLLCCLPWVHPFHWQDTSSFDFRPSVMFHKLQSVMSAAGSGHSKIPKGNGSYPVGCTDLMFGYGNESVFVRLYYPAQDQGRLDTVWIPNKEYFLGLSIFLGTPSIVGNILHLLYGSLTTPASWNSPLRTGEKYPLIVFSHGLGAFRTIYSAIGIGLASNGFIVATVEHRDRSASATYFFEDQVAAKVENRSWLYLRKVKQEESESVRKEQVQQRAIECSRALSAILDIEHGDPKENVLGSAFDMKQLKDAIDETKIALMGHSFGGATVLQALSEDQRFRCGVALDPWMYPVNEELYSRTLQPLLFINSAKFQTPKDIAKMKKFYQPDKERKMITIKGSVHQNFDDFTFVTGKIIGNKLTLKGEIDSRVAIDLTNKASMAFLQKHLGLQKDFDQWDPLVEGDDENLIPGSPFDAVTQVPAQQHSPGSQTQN

Which inhibition [1] does the source give for O=C(N1CCCC1)n1ncc(-c2ccc(-c3ccccc3)cc2)n1 here?
Its inhibition is 0%.

And the inhibition [2]?
Its inhibition is 100%.
